GASC-1 inh – inhibitors of GASC-1 histone demethylase, primary screen, biochemical, fluorescence, DELFIA europium. Lysine-specific demethylase 4C (Homo sapiens), Q9H3R0. GST-JMJD2C(1-420) H3K9me3 demethylation. inhibition, % at 2.35 µM. hit rate 0.069% among 330,000. AID 2099, 2009;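 active = more than half of a compound's replicate wells show inhibition beyond 50%, single wells judged on their own value; inconclusive = some, but no more than half, of replicates pass 50% inhibition; inactive = no replicate passes 50% inhibition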;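 also: signal counts dimethyl H3K9 product captured on neutravidin plate; 0% = median of DMSO wells and 100% = 0.3 times that DMSO median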
Pemphigus Ab inh – inhibitors of pemphigus antibody binding to DSG3, primary screen, biochemical, bead-based, flow cytometry, scFv-GFP; Desmoglein-3 (Homo sapiens), P32926; hit rate 0.48% among 310,000; binding (percent of control), % at 10 µM; DSG3-coupled beads, scFv-anti-DSG3-GFP binding; stronger effect = lower value;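 active = binding more than 3 SD below its plate's average and above zero; inconclusive = below that plate limit but binding exactly zero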
T cell HTS – modulators of CD8 T cell-vesicle binding, primary screen, mouse 2C CD8+ T cells, flow cytometry | AID 2052, 2009 | 2C CD8+ T cell-vesicle binding; stronger effect = lower value | hit rate 0.068% among 330,000 | response (vesicle binding), % at 7 µM;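 active = response, share of CD8 T cells binding vesicles, and their 90th percentile fluorescence all below set limits, cut at about 80% in these data, passing the limit was not always enough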;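 also: values below 100% mean blocked vesicle binding to the CD8+ T cells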
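Incubation: binding step 1.5 h, 37 °C, antibody labelling 20 min, ice; system: murine 2C transgenic CD8+ T lymphocytes; technique: cytometric PE anti-B7-1 and Alexa647 anti-CD8 signals after 1% paraformaldehyde fixation; also added: QL9-charged Drosophila Ld/ICAM-1/B7-1 vesicles; control set: naked versus QL9-loaded vesicles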
Arrestin-AP2 inh – inhibitors of beta-arrestin/AP2 binding, primary screen, biochemical, GPCR trafficking, flow cytometry | FITC-arrestin peptide / GST-AP2 beads; AP2 beta2 appendage carries R879A mutation | inhibition, % at 10 µM | hit rate 0.31% among 340,000;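 active = inhibition above a set limit, near 3 SD of compounds lacking own fluorescence, cut at about 54% in these data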;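 also: plate controls were DMSO wells for no effect and 5 µM unlabelled arrestin peptide for full effect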
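System: GST-AP2 R879A bound to glutathione beads, E. coli-expressed. Also added: 50 nM FITC-arrestin peptide. Schedule: compound with beads 12 min RT, then probe 1 h RT. Signal: bead flow cytometry, FITC channel. Read-out basis: percent response.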
LANA-H2A inh – blockers of LANA interaction with H2A/H2B – biochemical, FP readout, HTS, primary screen. hit rate 0.6% among 320,000. inhibition, % (test concentration not listed). cell-free LANA-H2A/H2B peptide, fluorescence polarization. AID 2629, 2010; in the data active = inhibition mostly above about 10%, no sharp cut-off; inactive = mostly below about 6.7%
Target sequence (Q9QR71 whole entry, looked up): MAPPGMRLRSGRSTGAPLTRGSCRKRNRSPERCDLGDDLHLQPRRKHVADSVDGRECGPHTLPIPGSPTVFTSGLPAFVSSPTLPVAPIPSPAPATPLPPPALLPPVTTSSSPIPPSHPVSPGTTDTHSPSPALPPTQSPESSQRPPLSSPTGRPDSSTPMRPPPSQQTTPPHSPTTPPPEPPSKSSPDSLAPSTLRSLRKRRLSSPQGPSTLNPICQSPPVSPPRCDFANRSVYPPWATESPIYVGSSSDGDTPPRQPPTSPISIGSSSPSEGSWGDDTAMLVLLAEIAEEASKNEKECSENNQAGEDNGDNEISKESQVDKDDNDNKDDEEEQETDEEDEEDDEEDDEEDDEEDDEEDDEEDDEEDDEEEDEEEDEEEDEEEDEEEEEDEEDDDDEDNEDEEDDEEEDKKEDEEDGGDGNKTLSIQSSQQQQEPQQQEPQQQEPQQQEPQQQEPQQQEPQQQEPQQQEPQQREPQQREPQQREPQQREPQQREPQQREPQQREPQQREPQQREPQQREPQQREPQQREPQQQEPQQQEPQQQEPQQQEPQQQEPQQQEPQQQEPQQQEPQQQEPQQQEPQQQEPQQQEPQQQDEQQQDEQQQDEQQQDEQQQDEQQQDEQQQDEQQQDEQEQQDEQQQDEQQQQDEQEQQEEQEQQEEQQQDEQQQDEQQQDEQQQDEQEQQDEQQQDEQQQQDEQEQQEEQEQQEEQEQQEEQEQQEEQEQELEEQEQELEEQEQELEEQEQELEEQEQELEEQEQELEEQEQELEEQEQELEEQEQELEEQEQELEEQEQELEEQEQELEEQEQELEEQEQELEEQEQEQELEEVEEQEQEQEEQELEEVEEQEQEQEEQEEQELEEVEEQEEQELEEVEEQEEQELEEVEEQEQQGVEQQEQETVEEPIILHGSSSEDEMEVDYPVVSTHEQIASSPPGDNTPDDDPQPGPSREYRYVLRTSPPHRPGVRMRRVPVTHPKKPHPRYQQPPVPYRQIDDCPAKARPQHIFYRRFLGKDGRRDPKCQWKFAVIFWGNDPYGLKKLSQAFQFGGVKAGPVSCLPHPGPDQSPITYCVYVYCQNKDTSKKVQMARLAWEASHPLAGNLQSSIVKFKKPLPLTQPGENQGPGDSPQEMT
HDAC3 inh – HDAC3 deacetylase inhibitors, primary screen, biochemical, fluorescence, cell-free homogeneous | recombinant HDAC3, fluorogenic peptide/trypsin coupled | hit rate 0.15% among 320,000 | AID 2718, 2010 | Histone deacetylase 3 (Homo sapiens), O15379 | inhibition, % at 8.3 µM; in the data active = inhibition above about 26%, passing the limit was not always enough; inconclusive = no clear call, values can overlap the other calls
Numbers without * were called inactive; i = inactive; u = inconclusive; x = not tested or not shown. A selection: hits, their analogues and other compounds. The true share with any hit is near 1.6%.

SMILES	GASC-1 inh	Pemphigus Ab inh	T cell HTS	Arrestin-AP2 inh	LANA-H2A inh	HDAC3 inh
O=C(N/N=C/c1cccs1)C(=O)N1CCCC1	0.2	98.2	119.8	11.4	14.9*	4.6
CCCCn1c(N)c(N(CC(C)C)C(=O)C2=NN(c3cc(C)ccc3C)C(=O)CC2)c(=O)[nH]c1=O	-8.3	89.3	698.5	42.5	0.0	4.5
COc1cccc(OCC(O)CN2C(C)CCCC2C)c1 (stereo not drawn)	5.0	123.6	263.1	0.4	3.5	-9.7
CC(=O)N1CCOc2ccc(S(=O)(=O)NCCc3cccc(C)c3)cc21	4.4	x	282.7	3.1	2.8	0.7
O=C(CSc1ccc(C(F)(F)F)cc1[N+](=O)[O-])Nc1ccc2ccccc2c1	2.3	103.6	253.8	-3.2	-5.4	-2.8
Cc1ccc(-n2c(CNC(=O)c3cccs3)nnc2SCC(=O)NO)cc1	-8.3	101.5	449.1	-12.3	0.1	53.3*
CC(C)CN(CC(C)C)C(=O)c1cc(S(=O)(=O)N2CCCCC2)c[nH]1	-23.3	101.9	210.9	-2.4	-2.5	-4.1
Cc1cc(C)c2c(N)c(C(=O)Nc3ncc(C)s3)sc2n1	x	105.2	409.6	-2.2	0.7	-7.5
O=C(CCCN1C(=O)/C(=C/c2cccs2)SC1=S)Nc1cccnc1	0.8	68.2*	235.6	0.6	-25.5	-5.5
CC(=O)Nc1cccc(NC(=O)CSc2ccc(C(F)(F)F)cc2[N+](=O)[O-])c1	-5.0	84.2*	i	-4.0	-6.0	-0.9
Cc1cc(C)cc(OCC(=O)OCC(=O)NCCC2=CCCCC2)c1	-8.0	-9.8*	110.8	-1.7	0.6	-7.6
CCCCCCN1C[C@@H](n2cc(-c3ccc(F)cc3)nn2)[C@H](O)C[C@@H]1c1ccc(Cl)cc1	x	101.7	x	x	x	x
COc1cc(C)ccc1Oc1ccc([N+](=O)[O-])cc1	x	x	x	23.1	x	x
Cc1ccc(NC(=O)c2cc(S(=O)(=O)N3CCCCC3)c[nH]2)cc1C	1.3	92.5	339.8	-1.9	0.5	-1.3
Cc1noc(C)c1S(=O)(=O)N1CCN(c2ccc([N+](=O)[O-])cc2)CC1	1.2	99.3	297.9	-0.4	14.7*	-1.1
CCc1ccccc1NC(=O)Nc1ccc(F)cc1	14.8	90.3	430.1	14.2	-1.1	7.8
C/C=C/C=C/C(=O)N1CC2(CC(c3cccc(NC(=O)CCCCC)c3)=NO2)C[C@H]1C(N)=O (stereo partly drawn)	-23.9	100.8	336.0	1.2	-2.1	60.8*
CCN(CC)S(=O)(=O)c1ccc(C(=O)OCCN2C(=O)c3cccc4c(N5CCOCC5)ccc(c34)C2=O)cc1	2.4	173.9	212.8	20.8	26.5*	-1.1
C=C(C)C(=O)Nc1cccc(C2=NOC3(C2)C[C@@H](C(N)=O)N(C(=O)/C=C/C=C/C)C3)c1 (stereo partly drawn)	16.7	89.7*	391.1	8.6	-1.2	6.2
O=C(NCCC1=CCCCC1)c1cc(COc2c(F)cccc2F)on1	12.4	105.3	448.6	-8.6	4.1	-3.3
COc1ccc(OC)c2sc(NC(=O)c3ccc(S(=O)(=O)N4CCOCC4)cc3)nc12	-9.0	-17.0*	224.1	4.2	16.3	-1.5
CC(=O)C1=C(O)C(=O)OC1c1ccc(Cl)cc1 (stereo not drawn)	5.2	76.5*	32.8	-0.6	2.9	-0.6
CC(=O)c1ccc(COC(=O)c2cc3ccccc3oc2=O)cc1	4.1	96.3	218.7	5.7	11.2*	-6.5
COCC(C)n1c(C)cc(C(=O)Cn2nc(C(=O)O)c3ccccc3c2=O)c1C (stereo not drawn)	3.8	115.8	204.4	-21.9	6.9	1.5
O=C(Nc1ccc2c(c1)oc1ccccc12)c1ccncc1	21.1	-8.2*	384.2	0.4	-1.0	-5.0
SMILES	GASC-1 inh	Pemphigus Ab inh	T cell HTS	Arrestin-AP2 inh	LANA-H2A inh	HDAC3 inh
O=S(=O)(/N=C(/Nc1cccc2ccccc12)c1ccccc1)c1ccccc1	3.2	100.6	322.5	6.8	0.9	4.6
Cc1cc(-c2csc(N)n2)c(C)n1CCC(C)C	3.3	86.4	426.3	-6.4	14.0*	-6.1
NS(=O)(=O)c1ccc(NC(=S)N2CCN(c3ccc(Cl)c(Cl)c3)CC2)cc1	2.3	53.3*	272.2	-1.4	x	x
CC(C)C1C(=O)N(Cc2cn(CCC3OCCCO3)nn2)CCS(=O)(=O)N1Cc1ccc(-c2ccc(Cl)c(Cl)c2)cc1 (stereo not drawn)	x	105.6	x	x	x	x
O=C(N/N=C1\C/C(=N\NC(=O)c2ccncc2)c2ccccc21)c1ccncc1	-41.2	99.8	417.4	-34.6	-0.5	2.1
CCOC(=O)c1ccc(NC(=O)c2ccc(C)c(S(=O)(=O)N3CCOCC3)c2)cc1	-5.5	85.8	250.4	-6.5	-1.0	3.8
Cc1cc2nc3s/c(=C/c4ccc(-c5ccccc5C(=O)O)o4)c(=O)n3c2cc1C	5.7	343.4	376.7	-11.6	0.8	-3.6
O=C(CN1CCCCCC1)N/N=C/c1cccs1	-22.9	99.5	340.2	1.9	2.0	0.4
Cc1oc2c(cc(NS(=O)(=O)c3ccc(C(C)C)cc3)c3ccccc32)c1C(=O)O	8.2	91.1	330.8	16.7	26.2*	4.3
CC(C)NC(=O)c1ccc(N(Cc2ccc(Cl)cc2)S(C)(=O)=O)cc1	-6.9	113.5	257.2	5.5	1.1	-5.7
CCn1c(-c2csc(-c3ccccc3)n2)n[nH]c1=S	-1.2	-34.0*	170.7	-1.4	-1.7	8.8
CCCNC(=O)COc1ccc(-c2nn(C)c(=O)c3ccccc23)cc1	4.0	113.4	460.6	-2.0	1.0	0.9
CC(=O)N1C[C@H]2CON(C)[C@H]2C[C@H]1c1cccc(-c2cc(Cl)cc(Cl)c2)c1	x	101.7	x	x	x	x
COc1ccc(C(=O)/C=C/Nc2ccc(S(N)(=O)=O)cc2)cc1OC	-4.7	71.0*	102.4	-18.9	-7.7	8.1
Cc1ccc(S(=O)(=O)N2CCOCC2)cc1C(=O)N1CCN(c2ccc(C(F)(F)F)cn2)CC1	-3.5	x	108.9	-8.3	4.3	-6.2
CCCCn1c(SCC(=O)N(CC)C2CCS(=O)(=O)C2)nc2cc(S(N)(=O)=O)ccc21 (stereo not drawn)	-4.3	16.2*	313.7	10.0	3.8	1.1
CC1Cc2ccccc2N1C(=O)CN1CCC(C(N)=O)CC1 (stereo not drawn)	-1.3	110.5	330.6	-9.5	0.4	-2.9
CC(=O)O[C@]1(C(C)=O)CC[C@H]2[C@@H]3C=C(Cl)C4=CC(=O)CC[C@]4(C)[C@H]3CC[C@@]21C	-20.2	111.6	388.9	9.8	-0.9	6.7
COc1ccc(C2C(C(=O)N3CCCC3)c3cc(OC)c(OC)cc3C(=O)N2C)cc1OC (stereo not drawn)	-0.2	x	344.1	4.1	2.5	2.7
COc1ccc(C(CNC(=O)CNC(=O)c2cccc(C)c2)N2CCCCC2)cc1 (stereo not drawn)	x	97.4	x	0.6	x	x

Screening data deposited in PubChem BioAssay by several laboratories.
